AI-2 QS mod – Vibrio harveyi AI-2 quorum sensing modulation. AID 2094. actives 0.4% (n = 300,000). activity change, % at 7.5 µM. Vibrio harveyi JMH597 AI-2 luminescence/OD600 ratio, 9 h; hits give low values; strain lacks LuxN and CqsS sensors; 0 = neutral-control median; in the data active = activity change below about -75%, passing the limit was not always enough; inconclusive = no clear call, values can overlap the other calls;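 also: luminescence divided by OD600 gain over 9 h not by final OD600 alone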
Mot1-301 SUMO – SUMOylation pathway inhibition by Mot1-301 growth rescue; S. cerevisiae Mot1-301 growth rescue, ATP luminescence, 38.5C; percent above DMSO median, 100 means doubled; AID 2716; actives 1% (n = 320,000); growth rescue, % at 18.8 µM;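 active = every valid replicate shows activation above 250% relative to neutral control wells; inactive = the rest, any valid replicate at or below 250%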
hERG rescue – shields human hERG channel from block by proarrhythmic agents; Q12809; CHO-hERG, FluxOR thallium flux, dofetilide IC70 present; activation (rescue from dofetilide block), less the hit threshold, % at 10 µM; actives 0.51% (n = 310,000); AID 1511;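 active = activation above the mean of controls blocked by dofetilide plus 5 SD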;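 also: thallium influx through hERG after potassium depolarization seen as dye fluorescence rise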
KCNQ1 block – human KCNQ1 channel inhibition. P51787. CHO-K1 KCNQ1, FluxOR thallium flux fluorescence; hits give high values. B-score at 10 µM. actives 1.3% (n = 310,000). AID 2642;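 active = compounds whose thallium flux B-score, printed positive for inhibition, exceeds three library SD while starting fluorescence stays within three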;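 also: channel opened by potassium depolarization with thallium stimulus after 20 min compound exposure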
Target sequence (P51787 whole entry, looked up): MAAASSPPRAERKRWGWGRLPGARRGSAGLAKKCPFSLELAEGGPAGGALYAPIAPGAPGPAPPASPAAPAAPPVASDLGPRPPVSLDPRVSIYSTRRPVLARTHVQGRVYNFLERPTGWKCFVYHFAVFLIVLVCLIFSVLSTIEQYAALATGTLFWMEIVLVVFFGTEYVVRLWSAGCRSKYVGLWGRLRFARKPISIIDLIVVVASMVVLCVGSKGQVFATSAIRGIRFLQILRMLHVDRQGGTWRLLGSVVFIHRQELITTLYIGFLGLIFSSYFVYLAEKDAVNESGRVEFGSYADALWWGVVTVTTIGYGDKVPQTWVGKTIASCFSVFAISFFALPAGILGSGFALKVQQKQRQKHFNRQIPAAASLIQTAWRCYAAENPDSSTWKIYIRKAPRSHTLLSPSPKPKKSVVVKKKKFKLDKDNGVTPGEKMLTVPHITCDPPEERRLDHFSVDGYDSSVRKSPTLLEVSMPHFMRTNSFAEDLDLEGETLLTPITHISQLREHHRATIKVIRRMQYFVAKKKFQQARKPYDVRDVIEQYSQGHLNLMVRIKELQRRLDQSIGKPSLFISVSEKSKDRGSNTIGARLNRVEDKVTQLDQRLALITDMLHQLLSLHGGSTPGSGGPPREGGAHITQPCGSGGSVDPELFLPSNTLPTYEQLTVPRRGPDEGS
KCNQ1 pot – human KCNQ1 channel potentiation or activation; CHO-K1 KCNQ1, thallium flux FluxOR fluorescence; hits give high values; B-score at 10 µM; actives 0.35% (n = 310,000);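 active = fluorescence ratio B-score, a plate-corrected score, at least three library SD, with initial intensity B-score within 5 SD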
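System: Stable KCNQ1 CHO-K1 line | Incubation: 90 min dye loading and 20 min compound exposure, both at room temperature | Measure: Ratio B score | Medium: Assay buffer for compound exposure, DMSO matched across wells | Compound dosing: Single-concentration screen | Probe or stimulus: K+/Tl+ depolarizing stimulus | Measured by: Kinetic FluxOR fluorescence, 10 s baseline plus 110 s post-stimulus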
Cl transport mod – modulators of human KCC2 chloride dependent transport | Q9H2X9 | KCC2 cells, thallium flux FluoZin-2 fluorescence | B-score of Tl+ flux slope (higher = more flux/activation; lower = inhibition) at 10 µM | actives 2.2% (n = 190,000) | AID 1456;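 active = thallium flux slope and its plate-corrected score both differing from the plate sample mean at a set confidence after two filtering rounds, in either direction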;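 also: slope of fluorescence scaled to starting intensity during 10 to 20 s after thallium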
KCC2 sec1 – KCC2 (human) modulation, secondary assay; shares compounds with Cl transport mod; HEK293-KCC2, thallium flux, FluoZin2 fluorescence; hits give high values; normalised thallium flux (F/F0 slope) at 10 µM; actives 15% (n = 3,700); AID 1713;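 active = thallium flux slope above the same plate's solvent-only control mean plus 3 SD; inconclusive = the two replicate wells disagree; inactive = no significant difference from solvent-only control wells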
KCC2 bumet counter – thallium flux despite bumetanide block in KCC2 cells, secondary assay 3; shares compounds with Cl transport mod; HEK293-KCC2 + bumetanide/ouabain, thallium flux FluoZin2; hits give high values; normalized thallium flux at 10 µM; actives 49% (n = 3,700); AID 1714;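 active = thallium entry rate above the same plate's blocked-transporter control wells by more than 3 SD; inconclusive = the two repeat wells disagree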;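 also: raw slope of fluorescence over initial fluorescence between 10 and 20 s after thallium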
KCC2 sec2 – confirmation of human KCC2 transport modulators. AID 1715. shares compounds with Cl transport mod. normalized thallium flux at 10 µM. actives 23% (n = 3,700). HEK293-KCC2, thallium flux FluoZin2 fluorescence; actives lie on both sides; F/F0 rise rate, 10–20 s post-thallium;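 active = thallium flux slope more than 3 SD above or below the plate's solvent-only control mean, mostly below; inconclusive = the two repeat wells disagreed; inactive = no significant shift from solvent-only controls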
HEK counter1 – parental HEK flux effect, counter-screen; HEK293 parental cells, thallium flux FluoZin2, ouabain; baseline-ratio fluorescence slope, 10–20 s after thallium; thallium flux rate (normalised fluorescence) at 10 µM; shares compounds with Cl transport mod; actives 46% (n = 3,700);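 active = thallium flux rate significantly above the same plate's solvent-only control wells, beyond their mean plus 3 SD; inconclusive = the two replicate wells gave conflicting results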
KCC2 ouabain – KCC2 (human) modulation, ouabain retest; actives 48% (n = 3,700); HEK293-KCC2, thallium flux FluoZin2 fluorescence; bidirectional: low = inhibitor, high = activator; shares compounds with Cl transport mod; raw Tl+ flux slope (below DMSO = inhibition, above = activation) at 10 µM;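 active = thallium flux slope beyond 3 SD from same-plate DMSO control mean in most replicates, usually higher, sometimes lower; inconclusive = repeat tests gave conflicting results; inactive = no significant difference from controls in most replicates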;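 also: slope of initial-normalized fluorescence between seconds 10 and 20 after thallium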
HEK counter2 – counter-screen for KCC2 modulators: effect in parental HEK293 cells; thallium flux FluoZin-2 fluorescence slope; thallium flux slope at 10 µM; shares compounds with Cl transport mod; actives 33% (n = 3,700);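 active = thallium flux slope above the same plate's solvent-control mean plus 3 SD in both duplicate wells; inconclusive = duplicate wells that disagreed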;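 also: run without ouabain in cells lacking the KCC2 cotransporter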
Of the large screens only hits and unclear results are named; the others gave an inactive call (follow-up assays come after a bar, where shown). Sampled rows, rich in hits. Any-hit rate of the full collection: about 4.2%.

CCOC(=O)c1nc(C)nc(Sc2n[nH]c(-c3cc(C(F)(F)F)cc(C(F)(F)F)c3)n2)c1C	KCNQ1 block 6, Cl transport mod -3.6 | KCC2 sec1 inactive | KCC2 bumet counter inactive | KCC2 sec2 inactive | HEK counter1 inconclusive | KCC2 ouabain 0.017 | HEK counter2 inactive
Cn1c(O)c(N=NC(=S)Nc2ccccc2F)c2cc(S(=O)(=O)N3CCOCC3)ccc21	hERG rescue 11, Cl transport mod 37 (no result: Mot1-301 SUMO) | KCC2 sec1 0.016 | KCC2 bumet counter 0.056 | KCC2 sec2 inactive | HEK counter1 inconclusive | KCC2 ouabain 0.044 | HEK counter2 inconclusive
CCC1(C)Cc2ccccc2C(=S)N1 (configuration not stated)	none
Brc1cccc(-c2nnc(SCc3nc4ccccc4[nH]3)o2)c1	Cl transport mod 19.7 | KCC2 sec1 inactive | KCC2 bumet counter inactive | KCC2 sec2 inactive | HEK counter1 inactive | KCC2 ouabain inactive | HEK counter2 inactive
O=C(NCCc1ccc(Cl)cc1)c1ccc2[nH]c(=O)c(=O)[nH]c2c1	none (no result: Cl transport mod)
Cn1cnnc1SCC(=O)NC1CCCc2ccccc21 (configuration not stated)	none
O=C1NC(=S)S/C1=C/c1ccc(Oc2cnccn2)cc1	none (no result: Cl transport mod) | KCC2 sec1 0.012 | KCC2 bumet counter 0.038 | KCC2 sec2 inactive | HEK counter1 0.012 | KCC2 ouabain 0.037 | HEK counter2 inconclusive
COc1ccccc1-c1nnc(SC(C)C(=O)O)n1-c1ccccc1 (configuration not stated)	none (no result: Cl transport mod)
CCc1nnc(NC(=O)CSc2nc3ccc(OC)cc3[nH]2)s1	none
COc1ccc2[nH]c(=O)c(C(c3nnnn3CC3CCCO3)N3CCc4ccccc4C3)cc2c1 (configuration not stated)	Cl transport mod -5.12 | KCC2 sec1 inactive | KCC2 bumet counter inactive | KCC2 sec2 inactive | HEK counter1 inactive | KCC2 ouabain inactive | HEK counter2 inactive
COc1ccc(NC(=O)CSc2nnc(CNC(=O)c3ccco3)o2)c(OC)c1	none (no result: Cl transport mod) | KCC2 sec1 inactive | KCC2 bumet counter inactive | KCC2 sec2 inactive | HEK counter1 inactive | KCC2 ouabain inactive | HEK counter2 inactive
COc1cc(C2Nc3cc(C)c(C)cc3NC3=C2C(=O)CC(C)(C)C3)ccc1OC(C)=O (configuration not stated)	none (no result: AI-2 QS mod, Cl transport mod)
Cc1cc(C)cc(NC(=O)CCn2cnc3cc(C)c(C)cc32)c1	none
COc1ccccc1NC(=S)N=Nc1c(O)[nH]c2ccc(Br)cc12	Cl transport mod 9.1 | KCC2 sec1 inactive | KCC2 bumet counter 0.01 | KCC2 sec2 inactive | HEK counter1 0.014 | KCC2 ouabain inconclusive | HEK counter2 0.017
O=CN1CCN(C(=O)CN2C(=O)c3ccccc3C2=O)CC1	Cl transport mod 6.32 | KCC2 sec1 inactive | KCC2 bumet counter inconclusive | KCC2 sec2 inactive | HEK counter1 inactive | KCC2 ouabain inactive | HEK counter2 inactive
NC(=O)c1ccc(F)cc1	none | KCC2 sec1 inactive | KCC2 bumet counter inactive | KCC2 sec2 inactive | HEK counter1 inactive | KCC2 ouabain inactive | HEK counter2 inactive
Cc1noc(C(=O)NCc2ccc(F)cc2)c1Cl	Cl transport mod 6.8 | KCC2 sec1 inactive | KCC2 bumet counter inactive | KCC2 sec2 inactive | HEK counter1 inactive | KCC2 ouabain inactive | HEK counter2 inactive
Cc1c(O)ccc2c(CN(C)Cc3ccccc3)cc(=O)oc12	Cl transport mod -6.6 | KCC2 sec1 inactive | KCC2 bumet counter inactive | KCC2 sec2 inactive | HEK counter1 inconclusive | KCC2 ouabain 0.015 | HEK counter2 inactive
CC(C)(C)c1ccc(/C=N/NC(=S)Nc2cccnc2)cc1	Cl transport mod 12.1 | KCC2 sec1 inactive | KCC2 bumet counter 0.0316 | KCC2 sec2 inactive | HEK counter1 0.012 | KCC2 ouabain inconclusive | HEK counter2 0.0108
CCCN1CCc2c(sc3nc(SCC)n(-c4ccc(OC)cc4)c(=O)c23)C1	none (no result: Mot1-301 SUMO, Cl transport mod)
COc1ccc(N2C(=O)CSC23C(=O)N2c4c(cccc43)C(C)=CC2(C)C)cc1 (configuration not stated)	none (no result: Cl transport mod)
O=C(NCc1ccc2c(c1)OCO2)c1ccc(C2SCC(=O)N2Cc2ccco2)cc1 (configuration not stated)	none
O=C(CC(Cc1ccccc1)c1ccco1)NC1CCCCC1 (configuration not stated)	none (no result: Cl transport mod) | KCC2 sec1 inactive | KCC2 bumet counter inactive | KCC2 sec2 0.028 | HEK counter1 inactive | KCC2 ouabain 0.013 | HEK counter2 inactive
Cc1cc(-c2ccc(C)c(S(=O)(=O)N3CC(=O)Nc4ccccc43)c2)on1	none (no result: Cl transport mod)
Cc1ccc(C)c(S(=O)(=O)N2CCN(C(=O)c3n[nH]c(=O)c4ccccc34)CC2)c1	none (no result: AI-2 QS mod, hERG rescue, KCNQ1 block, KCNQ1 pot, Cl transport mod)
O=C(Nc1nc(-c2ccccn2)cs1)c1ccc(Cl)s1	AI-2 QS mod -196.5, Cl transport mod 37.4 | KCC2 sec1 inactive | KCC2 bumet counter 0.0604 | KCC2 sec2 0.06 | HEK counter1 0.0601 | KCC2 ouabain 0.0544 | HEK counter2 0.0629
O=C(CCS(=O)(=O)c1cccc2nonc12)NCc1ccc(Cl)cc1	none (no result: AI-2 QS mod)
S=c1[nH]c2ccc(Cl)cc2[nH]1	none (no result: Mot1-301 SUMO)
O=C(Cn1nc(-c2ccc(Cl)cc2)ccc1=O)N1CCN(c2ccccc2)CC1	none (no result: Cl transport mod) | KCC2 sec1 inactive | KCC2 bumet counter inactive | KCC2 sec2 inactive | HEK counter1 inactive | KCC2 ouabain inconclusive | HEK counter2 inactive
Cc1cccc(NC(=S)N=Nc2c(O)[nH]c3ccccc23)c1	Cl transport mod 17 (no result: Mot1-301 SUMO) | KCC2 sec1 inconclusive | KCC2 bumet counter 0.032 | KCC2 sec2 inactive | HEK counter1 0.015 | KCC2 ouabain 0.046 | HEK counter2 inconclusive
O=C(CN1CCN(C(=O)C2CCCO2)CC1)Nc1ccc(Cl)cc1 (configuration not stated)	none (no result: Cl transport mod)
CC12CCC(C(=O)Nc3nc4ccc(Br)cc4s3)(OC1=O)C2(C)C (configuration not stated)	Cl transport mod 9.69 | KCC2 sec1 inactive | KCC2 bumet counter 0.04 | KCC2 sec2 inconclusive | HEK counter1 0.0166 | KCC2 ouabain 0.0349 | HEK counter2 0.0216
COCCCn1c(=S)[nH]c2sc3c(c2c1=O)CCCS3	hERG rescue 19, Cl transport mod 53 | KCC2 sec1 0.033 | KCC2 bumet counter 0.093 | KCC2 sec2 0.049 | HEK counter1 0.068 | KCC2 ouabain 0.077 | HEK counter2 0.029

Screening results deposited in PubChem BioAssay by several laboratories.
